Assay results from ChEMBL document CHEMBL3352171, “Synthesis and biological evaluation of andrographolide analogues as anti-cancer agents” (Eur J Med Chem, 2014).
Calls of active or inactive are those of the source. The rule behind the calls is not given here.

Experiments:
HEK293 [1] = assay: Cytotoxicity against HEK293 cells after 48 hrs by MTT assay; type: functional; conditions: Homo sapiens, HEK293, 48 h; read-out: LC50 (the source's name)
Method in brief: (§1)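 Cells seeded at 10,000 per well and exposed to increasing compound concentrations for 48 h. After a PBS wash, MTT (2.5 mg/mL) was added for 6 h at 37 °C, then detergent (10% NP-40, 4 mM HCl), and absorbance was read at 570 nm. LC50 is the concentration causing 50% cell death. Values are means of three independent experiments.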

Vero = assay: Cytotoxicity against african green monkey Vero cells after 48 hrs by MTT assay; type: cell-based; conditions: chlorocebus sabaeus; method in brief: as §1
HEK293 [2] = assay: Induction of cell cycle arrest in HEK293 cells assessed as accumulation at G1 phase at 5 uM after 48 hrs by propidium iodide staining based flow cytometry (reference value: 53.21 +/- 0.8%); type: functional, Homo sapiens
[3] = Retention time of the compound by HPLC method; type: physicochemical
HEK293 [4] = assay: Reduction in NFkappaB expression in HEK293 cells at LC50 level after 48 hrs by Western blot method; type: functional, cell-based; conditions: Homo sapiens
HEK293 [5] = assay: Induction of cell death in HEK293 cells at 15 to 20 uM after 48 hrs by DAPI staining based fluorescence microscopy; type: functional; conditions: Homo sapiens
HEK293 [6] = assay: Induction of apoptosis in HEK293 cells at 20 uM after 48 hrs by propidium iodide staining based flow cytometry (reference value: 24.26 +/- 0.8%); type: functional, Homo sapiens
[7] = target: T1, Nuclear factor NF-kappa-B complex (Homo sapiens) (UniProt Q00653+P19838+Q04206); assay: Inhibition of NFkappaB (unknown origin) expressed in HEK293 cells assessed as reduction in transcriptional activity after 48 hrs by luciferase reporter gene assay; type: cell-based
T1 sequence (P19838 whole entry, looked up): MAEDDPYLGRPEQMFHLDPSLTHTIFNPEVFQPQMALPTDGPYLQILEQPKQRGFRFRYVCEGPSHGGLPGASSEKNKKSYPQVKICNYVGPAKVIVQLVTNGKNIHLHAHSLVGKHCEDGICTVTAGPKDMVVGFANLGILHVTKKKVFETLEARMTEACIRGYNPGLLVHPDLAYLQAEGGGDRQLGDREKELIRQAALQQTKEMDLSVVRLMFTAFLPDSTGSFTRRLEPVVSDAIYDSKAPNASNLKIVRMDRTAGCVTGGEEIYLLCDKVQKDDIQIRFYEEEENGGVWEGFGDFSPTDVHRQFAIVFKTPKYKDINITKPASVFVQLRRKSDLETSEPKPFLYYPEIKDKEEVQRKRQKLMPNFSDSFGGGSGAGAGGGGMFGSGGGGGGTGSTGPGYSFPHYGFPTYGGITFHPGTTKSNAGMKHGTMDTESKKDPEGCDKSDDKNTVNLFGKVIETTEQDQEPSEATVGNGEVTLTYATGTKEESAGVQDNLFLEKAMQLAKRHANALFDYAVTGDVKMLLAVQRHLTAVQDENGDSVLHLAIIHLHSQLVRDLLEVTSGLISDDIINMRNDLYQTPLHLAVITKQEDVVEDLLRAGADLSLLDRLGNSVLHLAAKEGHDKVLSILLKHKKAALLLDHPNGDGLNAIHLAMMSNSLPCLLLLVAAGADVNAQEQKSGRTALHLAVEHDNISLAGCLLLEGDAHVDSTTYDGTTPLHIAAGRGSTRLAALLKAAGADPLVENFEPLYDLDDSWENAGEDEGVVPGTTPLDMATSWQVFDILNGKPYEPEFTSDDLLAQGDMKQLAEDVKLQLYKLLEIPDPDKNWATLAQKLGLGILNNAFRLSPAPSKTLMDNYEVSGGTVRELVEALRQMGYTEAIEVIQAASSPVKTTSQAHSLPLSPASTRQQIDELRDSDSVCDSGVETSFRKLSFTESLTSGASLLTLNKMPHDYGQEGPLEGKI
T1 sequence (Q00653 whole entry, looked up): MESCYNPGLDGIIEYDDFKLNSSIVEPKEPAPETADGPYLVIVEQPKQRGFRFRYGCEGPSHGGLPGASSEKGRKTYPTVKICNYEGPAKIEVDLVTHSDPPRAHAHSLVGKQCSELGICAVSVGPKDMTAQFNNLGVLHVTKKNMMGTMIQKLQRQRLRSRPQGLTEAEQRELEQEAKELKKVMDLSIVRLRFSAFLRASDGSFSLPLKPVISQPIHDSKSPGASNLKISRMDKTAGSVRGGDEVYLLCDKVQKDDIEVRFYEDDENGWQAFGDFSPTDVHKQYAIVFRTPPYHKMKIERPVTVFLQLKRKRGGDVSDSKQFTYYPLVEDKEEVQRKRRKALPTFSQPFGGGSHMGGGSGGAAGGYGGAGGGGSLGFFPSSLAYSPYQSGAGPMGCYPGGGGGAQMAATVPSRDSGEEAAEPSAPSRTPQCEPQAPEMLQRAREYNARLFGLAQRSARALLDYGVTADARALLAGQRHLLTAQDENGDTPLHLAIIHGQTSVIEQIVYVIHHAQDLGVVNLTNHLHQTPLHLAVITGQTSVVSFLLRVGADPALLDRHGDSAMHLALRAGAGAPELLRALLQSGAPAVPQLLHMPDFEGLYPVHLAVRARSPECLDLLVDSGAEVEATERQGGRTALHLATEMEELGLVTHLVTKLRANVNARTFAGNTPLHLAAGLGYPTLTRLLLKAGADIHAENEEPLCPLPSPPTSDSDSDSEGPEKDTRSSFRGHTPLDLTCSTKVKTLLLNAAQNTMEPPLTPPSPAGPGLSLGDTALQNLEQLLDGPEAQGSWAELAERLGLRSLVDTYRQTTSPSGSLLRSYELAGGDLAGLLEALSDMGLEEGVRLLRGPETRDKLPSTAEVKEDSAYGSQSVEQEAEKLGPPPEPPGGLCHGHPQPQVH
T1 sequence (Q04206 whole entry, looked up): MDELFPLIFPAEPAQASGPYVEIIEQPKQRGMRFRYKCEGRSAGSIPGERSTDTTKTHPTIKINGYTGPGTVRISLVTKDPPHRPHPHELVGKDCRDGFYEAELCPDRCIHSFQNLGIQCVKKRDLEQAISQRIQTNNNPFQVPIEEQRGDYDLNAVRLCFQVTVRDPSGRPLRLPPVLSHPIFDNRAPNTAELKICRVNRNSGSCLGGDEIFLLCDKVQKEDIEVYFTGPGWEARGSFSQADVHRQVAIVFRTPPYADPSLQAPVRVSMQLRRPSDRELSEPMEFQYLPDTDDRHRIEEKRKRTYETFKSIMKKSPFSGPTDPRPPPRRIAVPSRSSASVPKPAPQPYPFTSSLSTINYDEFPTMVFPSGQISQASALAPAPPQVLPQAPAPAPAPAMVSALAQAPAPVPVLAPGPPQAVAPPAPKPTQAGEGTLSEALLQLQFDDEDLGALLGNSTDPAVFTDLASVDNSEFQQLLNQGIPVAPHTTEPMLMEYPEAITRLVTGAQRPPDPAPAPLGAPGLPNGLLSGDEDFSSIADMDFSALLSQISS
Method in brief: (§2)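 HEK-293 at 70% confluence transfected by calcium phosphate with NF-kB luciferase ([…]) and b-Gal ([…]) plasmids, 6–8 h, then fresh serum medium 12 h; treated 48 h, lysed, luciferase read and normalized to b-galactosidase. Three independent experiments.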

HEK293 [8] = assay: Induction of cell cycle arrest in HEK293 cells assessed as accumulation at G1 phase at 10 uM after 48 hrs by propidium iodide staining based flow cytometry (reference value: 53.21 +/- 0.8%); type: functional, Homo sapiens
HEK293 [9] = assay: Induction of apoptosis in HEK293 cells at 15 uM after 48 hrs by propidium iodide staining based flow cytometry (reference value: 24.26 +/- 0.8%); type: functional, Homo sapiens
HEK293 [10] = assay: Induction of cell cycle arrest in HEK293 cells assessed as accumulation at S phase at 20 uM after 48 hrs by propidium iodide staining based flow cytometry (reference value: 19.9 +/- 0.5%); type: functional, Homo sapiens
[11] = Binding affinity to GC-28 DNA (unknown origin) minor groove by DAPI staining based spectrophotometry
Method in brief: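 DAPI–DNA complex fluorescence read at 460 nm emission band; test compound added to the preformed complex and loss of fluorescence followed.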

HEK293 [12] = assay: Increase in p53 expression in p53 deficient HEK293 cells at LC50 level after 48 hrs by Western blot method; type: functional, cell-based; conditions: Homo sapiens
HEK293 [13] = assay: Increase in p53 expression in HEK293 cells at LC50 level after 48 hrs by Western blot method; type: functional, cell-based; conditions: Homo sapiens
MCF7 = assay: Cytotoxicity against human MCF7 cells after 48 hrs by MTT assay; type: functional; conditions: MCF7, 48 h, read-out: LC50 (the source's name); method in brief: as §1
HEK293 [14] = assay: Reduction in Bcl-xL expression in p53 deficient HEK293 cells at LC50 level after 48 hrs by Western blot method; type: functional, cell-based; conditions: Homo sapiens
HEK293 [15] = assay: Induction of apoptosis in HEK293 cells assessed as apoptotic nuclei formation at 10 uM after 48 hrs by DAPI staining based fluorescence microscopy; type: functional, cell-based; conditions: Homo sapiens
HEK293 [16] = assay: Reduction in NFkappaB expression in p53 deficient HEK293 cells at LC50 level after 48 hrs by Western blot method; type: functional, cell-based; conditions: Homo sapiens
HEK293 [17] = assay: Induction of apoptosis in HEK293 cells at 5 uM after 48 hrs by propidium iodide staining based flow cytometry (reference value: 24.26 +/- 0.8%); type: functional, Homo sapiens
HEK293 [18] = assay: Induction of apoptosis in HEK293 cells at 10 uM after 48 hrs by propidium iodide staining based flow cytometry (reference value: 24.26 +/- 0.8%); type: functional, Homo sapiens
HEK293 [19] = assay: Induction of cell cycle arrest in HEK293 cells assessed as accumulation at G1 phase at 15 uM after 48 hrs by propidium iodide staining based flow cytometry (reference value: 53.21 +/- 0.8%); type: functional, Homo sapiens
HEK293 [20] = assay: Increase in Bax expression in HEK293 cells at LC50 level after 48 hrs by Western blot method; type: functional, cell-based; conditions: Homo sapiens
HEK293 [21] = assay: Increase in PARP cleavage in p53 deficient HEK293 cells at LC50 level after 48 hrs by Western blot method; type: functional, cell-based; conditions: Homo sapiens
HEK293 [22] = assay: Induction of cell cycle arrest in HEK293 cells assessed as accumulation at G2/M phase at 5 uM after 48 hrs by propidium iodide staining based flow cytometry (reference value: 2.63 +/- 0.7%); type: functional, Homo sapiens
HEK293 [23] = assay: Induction of cell cycle arrest in HEK293 cells assessed as accumulation at G2/M phase at 20 uM after 48 hrs by propidium iodide staining based flow cytometry (reference value: 2.63 +/- 0.7%); type: functional, Homo sapiens
HEK293 [24] = assay: Induction of cell cycle arrest in HEK293 cells assessed as accumulation at S phase at 10 uM after 48 hrs by propidium iodide staining based flow cytometry (reference value: 19.9 +/- 0.5%); type: functional, Homo sapiens
HEK293 [25] = assay: Induction of cell cycle arrest in HEK293 cells assessed as accumulation at G1 phase at 20 uM after 48 hrs by propidium iodide staining based flow cytometry (reference value: 53.21 +/- 0.8%); type: functional, Homo sapiens
HEK293 [26] = assay: Induction of cell cycle arrest in HEK293 cells assessed as accumulation at S phase at 5 uM after 48 hrs by propidium iodide staining based flow cytometry (reference value: 19.9 +/- 0.5%); type: functional, Homo sapiens
[27] = Cytotoxicity against human MCF10A cells after 48 hrs by MTT assay; type: cell-based; conditions: mcf-10a; method in brief: as §1
HEK293 [28] = assay: Induction of cell cycle arrest in HEK293 cells assessed as accumulation at G2/M phase at 10 uM after 48 hrs by propidium iodide staining based flow cytometry (reference value: 2.63 +/- 0.7%); type: functional, Homo sapiens
[29] = target: T1, Nuclear factor NF-kappa-B complex (Homo sapiens); assay: Inhibition of NFkappaB (unknown origin) expressed in HEK293 cells assessed as reduction in transcriptional activity at 10 uM after 48 hrs by luciferase reporter gene assay; type: cell-based; method in brief: as §2
HEK293 [30] = assay: Reduction in Bcl-xL expression in HEK293 cells at LC50 level after 48 hrs by Western blot method; type: functional, cell-based; conditions: Homo sapiens
HEK293 [31] = assay: Increase in Bax expression in p53 deficient HEK293 cells at LC50 level after 48 hrs by Western blot method; type: functional, cell-based; conditions: Homo sapiens
HEK293 [32] = assay: Increase in caspase-3 expression in HEK293 cells at LC50 level after 48 hrs by immunocytochemistry; type: functional, cell-based; conditions: Homo sapiens
HEK293 [33] = assay: Induction of cell cycle arrest in HEK293 cells assessed as accumulation at G2/M phase at 15 uM after 48 hrs by propidium iodide staining based flow cytometry (reference value: 2.63 +/- 0.7%); type: functional, Homo sapiens
HEK293 [34] = assay: Increase in PARP cleavage in HEK293 cells at LC50 level after 48 hrs by Western blot method; type: functional, cell-based; conditions: Homo sapiens
HEK293 [35] = assay: Induction of apoptosis in HEK293 cells at 20 uM after 48 hrs by propidium iodide staining based flow cytometry relative to untreated control; type: functional, Homo sapiens
HEK293 [36] = assay: Induction of cell cycle arrest in HEK293 cells assessed as accumulation at S phase at 15 uM after 48 hrs by propidium iodide staining based flow cytometry (reference value: 19.9 +/- 0.5%); type: functional, Homo sapiens
HEK293 [37] = assay: Induction of apoptosis in HEK293 cells at 5 to 20 uM after 48 hrs by DAPI staining based fluorescence microscopy; type: functional, cell-based; conditions: Homo sapiens

## C=C1CC[C@@H]2[C@]3(C)COC(C)(C)O[C@@H]3CC[C@@]2(C)[C@@H]1C/C=C1/C(=O)OC[C@H]1OC(=O)CBr
HEK293 [1]
  CC50: 17 µM
Vero
  LC50: 36 µM

## C[C@]1(CO)[C@H]2CC[C@@]3(CO3)[C@@H](C/C=C3/C(=O)OC[C@H]3OC(=O)CI)[C@]2(C)CC[C@H]1O
HEK293 [2]
  Activity: 25.38%
[3]
  Retention_time: 31.4 min
HEK293 [4]
  Activity: Active
HEK293 [5]
  Activity: Active
HEK293 [6]
  Activity: 92.93%
[7]
  inhibition: Dose-dependent effect
HEK293 [8]
  Activity: 15.61%
HEK293 [9]
  Activity: 79.55%
HEK293 [10]
  Activity: 1.18%
[11]
  Activity: Active
HEK293 [12]
  Activity: inactive
HEK293 [13]
  Activity: Active
HEK293 [1]
  CC50: 12 µM
MCF7
  CC50: 7 µM
HEK293 [14]
  Activity: inactive
HEK293 [15]
  Activity: Active
Vero
  LC50: 30 µM
HEK293 [16]
  Activity: inactive
HEK293 [17]
  Activity: 62.05%
HEK293 [18]
  Activity: 77.99%
HEK293 [19]
  Activity: 14.98%
HEK293 [20]
  Activity: Active
HEK293 [21]
  Activity: inactive
HEK293 [22]
  Activity: 2.7%
HEK293 [23]
  Activity: 0.52%
HEK293 [24]
  Activity: 4.98%
HEK293 [25]
  Activity: 5.37%
HEK293 [26]
  Activity: 9.87%
[27]
  LC50: > 40 µM
HEK293 [28]
  Activity: 1.41%
[29]
  fold change (FC): 5
HEK293 [30]
  Activity: Active
HEK293 [31]
  Activity: inactive
HEK293 [32]
  Activity: Active
HEK293 [33]
  Activity: 1.31%
HEK293 [34]
  Activity: Active
HEK293 [35]
  fold change (FC): >6
HEK293 [36]
  Activity: 4.63%
HEK293 [37]
  Activity: Dose-dependent effect

## C=C1CC[C@@H]2[C@]3(C)COC(C)(C)O[C@@H]3CC[C@@]2(C)[C@@H]1C/C=C1/C(=O)OC[C@H]1OC(=O)CI
HEK293 [1]
  CC50: 20 µM
Vero
  LC50: 48 µM

## C[C@]1(CO)[C@H]2CC[C@]3(CO3)[C@@H](C/C=C3/C(=O)OC[C@H]3OC(=O)CBr)[C@]2(C)CC[C@H]1O
[3]
  Retention_time: 27.2 min
HEK293 [1]
  CC50: 24 µM
Vero
  LC50: 32 µM

## COc1cc([C@@H]2c3cc4c(cc3[C@@H](O[C@@H]3O[C@@H]5CO[C@@H](C)O[C@H]5[C@H](O)[C@H]3O)[C@H]3COC(=O)[C@H]23)OCO4)cc(OC)c1O [ETOPOSIDE]
HEK293 [1]
  CC50: 18 µM
Vero
  LC50: 28 µM

## C=C1CC[C@@H]2[C@](C)(CO)[C@H](O)CC[C@@]2(C)[C@@H]1C/C=C1/C(=O)OC[C@H]1OC(=O)CBr
HEK293 [2]
  Activity: 25.16%
[3]
  Retention_time: 24.5 min
HEK293 [4]
  Activity: Active
HEK293 [5]
  Activity: Active
HEK293 [6]
  Activity: 88.84%
[7]
  inhibition: Dose-dependent effect
HEK293 [8]
  Activity: 19.57%
HEK293 [9]
  Activity: 76.62%
HEK293 [10]
  Activity: 1.57%
[11]
  Activity: Active
HEK293 [12]
  Activity: inactive
HEK293 [13]
  Activity: Active
HEK293 [1]
  CC50: 12 µM
MCF7
  CC50: 8.4 µM
HEK293 [14]
  Activity: inactive
HEK293 [15]
  Activity: Active
Vero
  LC50: 45 µM
HEK293 [16]
  Activity: inactive
HEK293 [17]
  Activity: 60.44%
HEK293 [18]
  Activity: 67.33%
HEK293 [19]
  Activity: 14.98%
HEK293 [20]
  Activity: Active
HEK293 [21]
  Activity: inactive
HEK293 [22]
  Activity: 3.96%
HEK293 [23]
  Activity: 0.58%
HEK293 [24]
  Activity: 10.28%
HEK293 [25]
  Activity: 9.01%
HEK293 [26]
  Activity: 10.44%
[27]
  LC50: > 40 µM
HEK293 [28]
  Activity: 2.82%
[29]
  fold change (FC): 5
HEK293 [30]
  Activity: Active
HEK293 [31]
  Activity: inactive
HEK293 [32]
  Activity: Active
HEK293 [33]
  Activity: 1.71%
HEK293 [34]
  Activity: Active
HEK293 [35]
  fold change (FC): >4
HEK293 [36]
  Activity: 6.69%
HEK293 [37]
  Activity: Dose-dependent effect

## O=c1[nH]cc(F)c(=O)[nH]1 [FLUOROURACIL]
HEK293 [1]
  CC50: 25 µM
